Laboratory results reported in ChEMBL document CHEMBL1140145, “Identification of non-nucleoside DNA synthesis inhibitors of vaccinia virus by high-throughput screening” (J Med Chem, 2008).
Active and inactive are the calls of the source. The calls are words filed in the database; no cut-off is given here.

Assays:
[1] = Cytotoxicity against african green monkey BSC1 cells after 120 hrs WST-1 based assay; assay type: cell-based, BSC-1; conditions: chlorocebus aethiops, read-out: TC50
In short: (§1)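 Uninfected BS-C-1 cells in phenol red-free medium, seeded 5000 (20 h), 1000 (3-day) or 200 (5-day) cells/well, exposed next day to compound in two-fold serial dilutions (top 200 µM; 1% DMSO final) at 37°C. WST-1 added 30 min, A450 read. Triplicates; percent cytotoxicity vs DMSO fitted four-parameter sigmoidal for TC50.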

Vaccinia virus [2] = test: Antiviral activity against Vaccinia virus WR in BSC1 cells assessed as protection from virus-induced lysis of cell monolayer after 20 hrs; assay type: functional, organism-based; conditions: Orthopoxvirus vaccinia, BSC-1, 20 h
Vaccinia virus [3] = test: Antiviral activity against Vaccinia virus WR in BSC1 cells assessed as retention of antiviral potency by measuring exogenous double stranded DNA trapping; assay type: functional, organism-based; conditions: Orthopoxvirus vaccinia, BSC-1
[4] = Cytotoxicity against african green monkey BSC1 cells after 20 hrs WST-1 based assay; assay type: cell-based, BSC-1; conditions: chlorocebus aethiops, read-out: TC50; in short: as §1
[5] = Selectivity index, TC50 for african green monkey BSC1 cells after 20 hrs to EC50 for Vaccinia virus WR in BSC1 cells after 20 hrs by cell protection assay; assay type: toxicity, cell-based, BSC-1; conditions: read-out: Selectivity Index
[6] = Cytotoxicity against african green monkey BSC1 cells after 72 hrs WST-1 based assay; assay type: cell-based, BSC-1; conditions: chlorocebus aethiops, read-out: TC50; in short: as §1
Vaccinia virus [7] = test: Inhibition of Vaccinia virus DNA synthesis in by rapid plate assay; assay type: functional, organism-based; conditions: Orthopoxvirus vaccinia
Vaccinia virus [8] = test: Antiviral activity against Vaccinia virus WR in BSC1 cells assessed as reduction in plaque formation after 20 hrs; assay type: functional, organism-based; conditions: Orthopoxvirus vaccinia, BSC-1, 20 h
[9] = Selectivity index, TC50 for african green monkey BSC1 cells after 72 hrs to EC50 for Vaccinia virus WR in BSC1 cells after 72 hrs by cell protection assay; assay type: toxicity, cell-based, BSC-1; conditions: read-out: Selectivity Index

Row | SMILES | CC50 at 120 h [1] [µM] | EC50 (Vaccinia virus [2]) [µM] | Activity (Vaccinia virus [3]) | CC50 at 20 h [4] [µM] | selectivity ratio at 20 h [5] | CC50 at 72 h [6] [µM] | IC50 (Vaccinia virus [7]) [µM] | EC50 (Vaccinia virus [8]) [µM] | selectivity ratio at 72 h [9]
1 | Cc1cc(OC(=O)c2ccco2)nc(SCc2c(Cl)cccc2Cl)n1 | > 100 | 100 | Active | > 100 | > 2 | > 100 | 52 | 75 | –
2 | Cc1cc(/N=C/c2cc(Cl)cc(Cl)c2O)no1 | 20 | 95 | Active | > 200 | > 2.1 | 50 | 30 | 75 | –
3 | CCn1c2ccccc2c2ccc(/C=N/n3cnnc3)cc21 | 3 | 50 | Active | > 200 | > 4 | 36 | 131 | 50 | –
4 | COc1ccc(-c2cc3ccccn3c2C(=O)c2cccnc2)c(OC)c1 | 60 | 87 | inactive | > 200 | > 2.3 | 152 | 25 | 100 | –
5 | N=C1S/C(=C/c2ccco2)C(=O)N1c1nccs1 | 50 | 80 | Active | > 100 | > 1.2 | > 100 | 32 | 75 | –
6 | COC(=O)c1cccc2c1-c1ccccc1/C2=N\O | 20 | 9.6 | Active | 127 | 13.2 | – | 108 | 10 | 3.2
7 | Cc1c(/N=C/c2cc(Br)cc(Br)c2O)cccc1C(=O)O | 20 | 100 | Active | > 200 | > 2 | 38 | 26 | 75 | –
8 | CC(=O)n1c2ccccc2c2nc(C)sc21 | 75 | – | Active | > 200 | > 1 | > 200 | 111 | 100 | –
9 | O=C(Nc1ccccc1C(=O)O)OCC1c2ccccc2-c2ccccc21 | 20 | – | Active | > 200 | > 1.9 | 40 | 26 | 75 | –
10 | O=C1/C(=C/C2CCCO2)CC/C1=C\C1CCCO1 (stereo not drawn) | 50 | 100 | Active | > 100 | > 1 | > 100 | 239 | 50 | –
